This is an account of results in article PMC5490379 (Molecular pharmaceutics, 2017).

For series [1], the target named is σ1 receptor (Cavia porcellus, UniProt Q60492). Briefly: In vitro σ1 binding assay. Also noted: species or system guinea pig. The following applies: for fold reduction in σ1 affinity: compared with 3a; for Ki σ1: guinea pig brain membrane homogenates. A digest of the protocol: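 Guinea pig brain membrane homogenate (300–500 µg protein) incubated with 3 nM [3H]-(+)-pentazocine (51.7 Ci/mmol) and test compound (10-4 to 10-12 M) in 50 mM Tris-HCl pH 8.0, 25 °C, 120 min. Stopped with ice-cold 10 mM Tris-HCl pH 8.0, filtered on PEI-soaked glass fibre filters, washed twice. […] IC50 by iterative curve fitting; Ki by Cheng-Prusoff. Protein by Lowry.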

The target in the next series is T1, σ2 receptor (Rattus norvegicus, UniProt Q5U3Y7).
T1 sequence (Q5U3Y7 1-176): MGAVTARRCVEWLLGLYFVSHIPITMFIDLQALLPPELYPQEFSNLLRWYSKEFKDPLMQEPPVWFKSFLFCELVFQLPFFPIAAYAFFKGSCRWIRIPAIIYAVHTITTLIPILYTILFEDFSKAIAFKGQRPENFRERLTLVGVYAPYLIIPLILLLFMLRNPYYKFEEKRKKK
Nature of the series: In vitro σ2 binding assay. Particulars: for fold reduction in σ2 affinity: compared with 3a; for Ki σ2: rat liver membrane homogenates, 3 nM [^3H]DTG, 1 μM dextrallorphan. In short, it runs like this:
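Rat liver membrane homogenate (150–200 µg protein) incubated with 3 nM [3H]DTG (39.4 Ci/mmol) plus 1 µM dextrallorphan to mask σ1 sites, with test compound from 10-4 to 10-12 M. Conditions as for σ1: 50 mM Tris-HCl pH 8.0, 25 °C, 120 min, then filtration. […] IC50 by curve fitting, converted to Ki by Cheng-Prusoff.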

Series [2] relates to σ1 receptor. The following applies: ref [10]; cited from earlier work.
A short description of series [3]: Mouse liver microsomal assay. Type of series: in vitro ADME. Particulars: liver microsomes. A digest of the protocol:
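Mouse liver microsomes (20 mg/mL stock) diluted in 0.1 M phosphate buffer containing 3.3 mM MgCl2. Test compound added from a 100 µM stock, with verapamil as positive control. Intact test compound quantified over time by LC-MS/MS, and metabolic degradation half-life derived from its disappearance.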
Background: Liver microsomes are vesicles of endoplasmic reticulum, rich in cytochrome P450 enzymes.

The next series relates to PC-3 prostate tumors. The following applies: mice bearing PC-3 prostate tumors; ref [30]; cited from earlier work.

Chain of σ1 receptor (Cavia porcellus, UniProt Q60492) (Q60492 whole entry): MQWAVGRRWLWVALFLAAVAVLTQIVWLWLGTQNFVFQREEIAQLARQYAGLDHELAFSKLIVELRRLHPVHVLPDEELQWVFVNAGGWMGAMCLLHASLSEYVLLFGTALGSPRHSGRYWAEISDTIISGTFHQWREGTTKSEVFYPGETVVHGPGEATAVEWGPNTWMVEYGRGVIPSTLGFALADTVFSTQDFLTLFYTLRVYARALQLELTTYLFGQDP

Consider `O=C(NCCN1CCCCC1)c1cc(Br)ccc1OCCCF` [Compound 3b, 5-Bromo-2-(3-fluoropropoxy)-N-{2-(piperidin-1-yl)ethyl}benzamide], for which the “fold reduction in σ1 affinity” value on σ1 receptor [1] was 9 fold. Moreover, the “fold reduction in σ2 affinity” value at σ2 receptor worked out at 9 fold.

Turning to `O=C(NCCN1CCCCC1)c1ccc(I)cc1` [Compound 4-IPAB], the σ1 affinity entry with σ1 receptor [2] was “nanomolar”.

For `O=C(NCCN1CCCCC1)c1ccc(O)c(Br)c1` [Compound 6, 3-Bromo-4-hydroxy-N-{2-(piperidin-1-yl)ethyl}benzamide], at σ1 receptor [1] (3 nM [^3H]-(+)-pentazocine), the “Ki σ1” value is given as “devoid of σ receptor binding affinity”. The “Ki σ2” value at σ2 receptor was “devoid of σ receptor binding affinity”.

As usually defined, the Ki is the equilibrium dissociation constant of an inhibitor or competing ligand from its target. Read a high Ki as a looser hold on the target. In general, half-life refers to how long it takes for the measured level to halve. As to `O=C(NCCN1CCCCC1)c1cc(Br)ccc1OCCF` [Compound 3a, 5-Bromo-2-(2-fluoroethoxy)-N-{2-(piperidin-1-yl)ethyl}benzamide], the affinity on σ1 receptor [1] (Ki σ1, guinea pig brain membrane homogenates, 3 nM [^3H]-(+)-pentazocine) corresponds to a Ki of 6.3 nM. This compound also returned a half-life at 1 μM in series [3] of 5.94 min.

With `O=C(NCCN1CCCCC1)c1ccc(OCCF)c(Br)c1` [Compound 7a, 3-Bromo-4-(2-fluoroethoxy)-N-{2-(piperidin-1-yl)-ethyl}benzamide], the “fold reduction in σ1 affinity” value at σ1 receptor [1] is listed as 6 fold. Further, the “fold reduction in σ2 affinity” value on σ2 receptor stood at 4 fold.

Consider `O=C(NCCN1CCCCC1)c1cc(Br)ccc1O` [Compound 2, 5-Bromo-2-hydroxy-N-{2-(piperidin-1-yl)ethyl}benzamide], for which the “Ki σ1” value on σ1 receptor [1] (3 nM [^3H]-(+)-pentazocine) was “devoid of σ receptor binding affinity”. The “Ki σ2” value at σ2 receptor is recorded as “devoid of σ receptor binding affinity”.

With `COc1ccc(C(=O)NCCN2CCCCC2)cc1I` [PIMBA], the σ1 affinity entry in the series with σ1 receptor [2] is listed as “nanomolar”.

Take `[11CH3]Oc1cccc2c1CCCC2CCCN1CCN(C2CCCCC2)CC1` (stereo not shown) [[^11C]PB28]: in the series with PC-3 prostate tumors, the tumor uptake entry is listed as “poor tumor uptake”.
